Reference: ChEMBL document CHEMBL4651341, “The discovery of a novel series of compounds with single-dose efficacy against juvenile and adult Schistosoma species” (PLoS Negl Trop Dis, 2021)
≈ marks a conversion by molar mass, not a printed value.

Legend:
[1] = Mean AUC inf in Swiss albino male mice at 1 mg/kg per compound (administered iv in a mixture of 5 compounds to 3 mice) assessed by LCMS/MS.; type: ADME, organism-based; details: male, Swiss albino, mouse, in vivo
Method in brief: (§1)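 Male Swiss albino mice (~30 g), 3 per experiment, mostly dosed as mixtures of 5 compounds iv via the lateral tail vein. Vehicle: 10% DMSO/90% 50 mM Na2HPO4 with 0.5% Tween-80. Blood sampled at 5, 15, 30 min and 1, 2, 4, 8, 24 h. Plasma stored at −20 °C and quantified by LC-MS after acetonitrile precipitation.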

Schistosoma mansoni [2] = assay: Concentration required to kill 50% of 21 day old worms 5 days after drug treatment.; type: functional, organism-based; details: Puerto Rican, 120 h
Method in brief: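 Juvenile S. mansoni (Puerto Rican strain) were perfused from CD1 mice 3 weeks post-infection and washed. They were cultured 6–8 per well in 200 µL DMEM with 2 mM glutamine, penicillin/streptomycin and 10% FCS at 37 °C, 5% CO2. Viability of individual worms was scored on day 5 after dosing (120 h).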

[3] = Percentage of parent compound remaining after incubation for 90 minutes with cyropreserved mouse hepatocytes at a concentration of 1uM compound and […], determined by LCMS; type: ADME, tissue-based, Hepatocyte; details: cryopreserved mouse hepatocytes, read-out: Stability
Method in brief: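 Compound was incubated at 1 µM final (2 µM working solution mixed 1:1 with hepatocyte suspension) in supplemented KHB pH 7.4. Conditions: 37 °C, 5% CO2, gentle mixing, duplicates. Reaction quenched with ice-cold acetonitrile containing standard; analysed by LC-MS/MS. % remaining = AUC at t / AUC at T0.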

[4] = Mean plasma concentration at 4h in Swiss albino male mice at […] per compound (administered orally in a mixture of 5 compounds to 3 mice) assessed by LCMS/MS.; type: ADME, organism-based; details: mouse, po
[5] = Mean time to peak plasma concentration in Swiss albino male mice at […] per compound (administered orally in a mixture of 5 compounds to 3 mice) assessed by LCMS/MS.; type: ADME, organism-based; details: mouse, po
[6] = Mean oral bioavailability in Swiss albino male mice at […] per compound (administered in a mixture of 5 compounds to 3 mice) assessed by LCMS/MS.; further: dose 2.5 mg/kg; type: ADME, organism-based; details: male, Swiss albino, mouse, in vivo, read-out: Bioavailability
[7] = Mean half-life in Swiss albino male mice at 1 mg/kg per compound (administered iv in a mixture of 5 compounds to 3 mice) assessed by LCMS/MS.; type: ADME, organism-based; details: mouse, in vivo
Method in brief: (§2)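 Male Swiss albino mice (~30 g), 3 per experiment, mostly dosed as mixtures of 5 compounds iv via the lateral tail vein. Vehicle: 10% DMSO/90% 50 mM Na2HPO4 with 0.5% Tween-80. Plasma stored at −20 °C and quantified by LC-MS after acetonitrile precipitation.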

[8] = Mean observed clearance in Swiss albino male mice at 1 mg/kg per compound (administered iv in a mixture of 5 compounds to 3 mice) assessed by LCMS/MS.; type: ADME, organism-based; details: male, Swiss albino, mouse, in vivo, read-out: Clearance (converted); method in brief: as §1
[9] = Mean plasma concentration at 24h in Swiss albino male mice at […] per compound (administered orally in a mixture of 5 compounds to 3 mice) assessed by LCMS/MS.; type: ADME, organism-based; details: mouse, po
[10] = Solubility at 25 degC of compound (diluted from DMSO) in PBS at pH 7.4 determined after 24h (1h sonication, 22h shaking, 1h sonication) by LCMS/MS; type: physicochemical
[11] = Concentration required to kill 50% HepG2 cells as detected by MTT staining; type: toxicity, cell-based; details: homo sapiens, read-out: TC50 (the source's name)
[12] = Mean volume of distribution at steady state in Swiss albino male mice at 1 mg/kg per compound (administered iv in a mixture of 5 compounds to 3 mice) assessed by LCMS/MS.; type: ADME, organism-based; details: mouse, in vivo, read-out: Volume; method in brief: as §2
Schistosoma mansoni [13] = assay: Concentration required to kill 50% of 42 day old worms 5 days after drug treatment.; type: functional, organism-based; details: Puerto Rican, 120 h
Method in brief: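 Adult S. mansoni were perfused from CD1 mice 6 weeks post-infection and washed. They were cultured 3 pairs per well in 1 mL DMEM with 2 mM glutamine, penicillin/streptomycin and 10% FCS […] at 37 °C, 5% CO2. Viability of individual worms was scored on day 5 (120 h).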

SMILES | AUC(0-inf) [1] | EC50 (Schistosoma mansoni [2]) | remaining at 1.5 h, 1 µM [3] | concentration at 4 h [4] | Tmax [5] | bioavailability [6] | half-life [7] | clearance [8] | concentration at 24 h [9] | solubility kinetic at 24 h [10] | CC50 [11] | Vd [12] | EC50 (Schistosoma mansoni [13])
Cc1nc2cnc(-c3ccc(F)c(C(F)(F)F)c3)cn2c1-c1c(F)cc(OP(=O)(O)O)cc1F | 111 ng·h/mL | 103 nM | 40.8% | 15.6 ng/mL | 15 min | 39.3% | 139 min | 75.3 mL/min/kg | 0.1 ng/mL | 136 µM (≈ 68.4 µg/mL) | 6800 nM | 7.18 L/kg | 
Fc1c(-c2c(C3CC3)nc3cnc(-c4cccc(S(F)(F)(F)(F)F)c4)cn23)ccc2[nH]ncc12 |  | 35.8 nM | 80.9% |  |  |  |  |  |  | 1.7 µM (≈ 0.842 µg/mL) | 20700 nM |  | 20.7 nM
CC(C)c1nc2cnc(-c3ccc(F)c(S(F)(F)(F)(F)F)c3)cn2c1-c1ccc2[nH]ncc2c1F | 1470 ng·h/mL | 8.21 nM | 68.1% | 381 ng/mL | 140 min | 83.3% | 538 min | 5.75 mL/min/kg | 71.4 ng/mL | 0.865 µM (≈ 0.446 µg/mL) |  | 3.39 L/kg | 11.2 nM
CC(C)c1nc2cnc(-c3ccc(F)c(C(F)(F)F)c3)nc2n1-c1c(F)cc(O)cc1F | 360 ng·h/mL | 128 nM | 12.5% | 52.6 ng/mL | 15 min | 45% | 425 min | 23.3 mL/min/kg | 5.17 ng/mL | 1.26 µM (≈ 0.57 µg/mL) | 4800 nM | 7.39 L/kg | 71.4 nM
CC(C)c1cccc(-c2cn3c(-c4ccc5[nH]ncc5c4F)c(C(F)(F)F)nc3cn2)c1 |  | 5.18 nM | 16.7% |  |  |  |  |  |  |  | 12900 nM |  | 5.3 nM
CC(C)c1nn2cnc(-c3ccc(F)c(C(F)(F)F)c3)cc2c1-c1c(F)cc(O)cc1F | 342 ng·h/mL | 26.9 nM | 42.2% | 22.4 ng/mL | 20 min | 14.3% |  | 25.2 mL/min/kg | 0.01 ng/mL | 6.55 µM (≈ 2.96 µg/mL) | 8900 nM | 1.77 L/kg | 21.7 nM
CC(C)c1nc2cnc(-c3cccc(S(F)(F)(F)(F)F)c3)cn2c1-c1c(F)cc(O)cc1F | 231 ng·h/mL | < 12 nM | 31.1% | 16.6 ng/mL | 15 min | 18.4% | 106 min | 36.2 mL/min/kg | 0.1 ng/mL | 6.63 µM (≈ 3.26 µg/mL) | 6600 nM | 2.64 L/kg | 23.8 nM
CCc1nn2cnc(-c3ccc(F)c(C(F)(F)F)c3)cc2c1-c1c(F)cc(O)cc1F | 144 ng·h/mL | 32.3 nM | 50.7% | 9.68 ng/mL | 20 min | 21.1% | 74.4 min | 58.5 mL/min/kg | 0.01 ng/mL | 1.21 µM (≈ 0.529 µg/mL) | 9800 nM | 4.06 L/kg | 10.9 nM
CC(C)c1nc2cnc(-c3ccc(F)c(C(F)(F)F)c3)cn2c1-c1ccc(O)cc1Cl |  | 127 nM | 20.3% |  |  |  |  |  |  |  |  |  | 102 nM
Cc1nc2cnc(-c3cccc(C(F)(F)C(F)(F)F)c3)cn2c1-c1c(F)cc(O)cc1F | 320 ng·h/mL | 35.1 nM | 33.5% | 55.8 ng/mL | 15 min | 57.1% |  | 26.2 mL/min/kg | 7 ng/mL | 2.33 µM (≈ 1.06 µg/mL) | 9300 nM | 8.08 L/kg | 33.9 nM
CC(C)c1nc2cnc(-c3ccc(F)c(C(F)(F)F)c3)cn2c1-c1c(F)cc(OP(=O)(O)O)cc1F | 54.7 ng·h/mL | 25 nM | 0.9% | 4.01 ng/mL | 15 min | 21.4% | 25 min | 153 mL/min/kg | 0.1 ng/mL | 179 µM (≈ 95.1 µg/mL) | 6500 nM | 3.62 L/kg | 27.2 nM
